Rows were chosen to be rich in hits. Some 2.9% of all compounds tested hit in one or more screens of this group.
CRFBP-R2 block: antagonists of CRF-BP/CRF-R2 complex, primary screen, cell-based, HEK293, calcium dye fluorescence, uHTS; CRF-induced calcium fluorescence; inhibition, % at 11.8 µM; 350,000 compounds, 0.59% hits;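 active = inhibition of the ligand-induced calcium signal above about 50% at the single tested concentration, limit read from the data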
DDE Tn6 FP inh: inhibitors of Tn6 peptide binding to fibrin DD(E), primary screen, biochemical, fluorescence polarization, human fibrin, Tn6 probe | Fibrinogen beta chain (Homo sapiens), P02675 | Fibrin DD(E) TRITC-Tn6 fluorescence polarization displacement | inhibition, % at 8.3 µM | 370,000 compounds, 0.21% hits | AID 720509, 2013;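 active = inhibition above a per-campaign cutoff: mean of compounds within control limits plus 3 SD, cut at about 15% in these data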;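 note: 0% = median of all compound wells on the plate and 100% = blocking peptide control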
Tn7 DDE FP: inhibitors of Tn7 peptide binding to fibrin DD(E), primary screen, biochemical, fluorescence polarization, human fibrin, Tn7 probe. 370,000 compounds, 0.13% hits. AID 720508, 2013. Fibrinogen beta chain (Homo sapiens), P02675. FP displacement of FITC-Tn7 peptide from fibrin DD(E); 0% = median of compound wells per plate. inhibition, % at 8.3 µM;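 active = inhibition above the mean of compounds falling within the control limits plus 3 SD of them, cut at about 14% in these data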;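 note: 0% = plate median of compound wells and 100% = 10 µM Aha-Tn7 peptide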
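system = human fibrin DD(E) protein | quantity = DD(E) 2 µM final | medium = Tris/NaCl/CaCl2 buffer, pH 7.8 | also added = labelled Tn7 tracer, 0.1 µM | compound dosing = single point at 8.3 µM | timing = compound with protein 10 min, then 3 h after probe, room temperature | signal = FP measurement | benchmarks = Aha-Tn7 high control | repeats = one replicate per compound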
CRFR2-BP ag: agonists of CRF-BP/CRF-R2 complex, primary screen, cell-based, HEK293, calcium dye fluorescence, uHTS | 350,000 compounds, 0.46% hits | AID 588473, 2011 | CRF-binding protein / CRF receptor 2 complex (human) | calcium dye fluorescence (FLIPR); percent of saturating CRF peptide response | activation, % at 13.2 µM;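 active = activation of at least 50%, plus an integration ratio under a set limit after plate pattern correction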;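 note: plate controls were neutral control wells without compound for no effect and CRF at EC100 for full effect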
NRP1-CendR mod: modulators of CendR peptide binding to NRP-1, primary screen, biochemical, fluorescence polarization, uHTS; FAM-RPARPAR peptide binding to NRP-1; inhibition, % at 25 µM; 360,000 compounds, 0.85% hits;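 active = inhibition or corrected inhibition above about 18%, plus a signal ratio from 0.5 to 1.5, limit read from the data, passing the limit was not always enough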
Target sequence (O14786 whole entry, looked up): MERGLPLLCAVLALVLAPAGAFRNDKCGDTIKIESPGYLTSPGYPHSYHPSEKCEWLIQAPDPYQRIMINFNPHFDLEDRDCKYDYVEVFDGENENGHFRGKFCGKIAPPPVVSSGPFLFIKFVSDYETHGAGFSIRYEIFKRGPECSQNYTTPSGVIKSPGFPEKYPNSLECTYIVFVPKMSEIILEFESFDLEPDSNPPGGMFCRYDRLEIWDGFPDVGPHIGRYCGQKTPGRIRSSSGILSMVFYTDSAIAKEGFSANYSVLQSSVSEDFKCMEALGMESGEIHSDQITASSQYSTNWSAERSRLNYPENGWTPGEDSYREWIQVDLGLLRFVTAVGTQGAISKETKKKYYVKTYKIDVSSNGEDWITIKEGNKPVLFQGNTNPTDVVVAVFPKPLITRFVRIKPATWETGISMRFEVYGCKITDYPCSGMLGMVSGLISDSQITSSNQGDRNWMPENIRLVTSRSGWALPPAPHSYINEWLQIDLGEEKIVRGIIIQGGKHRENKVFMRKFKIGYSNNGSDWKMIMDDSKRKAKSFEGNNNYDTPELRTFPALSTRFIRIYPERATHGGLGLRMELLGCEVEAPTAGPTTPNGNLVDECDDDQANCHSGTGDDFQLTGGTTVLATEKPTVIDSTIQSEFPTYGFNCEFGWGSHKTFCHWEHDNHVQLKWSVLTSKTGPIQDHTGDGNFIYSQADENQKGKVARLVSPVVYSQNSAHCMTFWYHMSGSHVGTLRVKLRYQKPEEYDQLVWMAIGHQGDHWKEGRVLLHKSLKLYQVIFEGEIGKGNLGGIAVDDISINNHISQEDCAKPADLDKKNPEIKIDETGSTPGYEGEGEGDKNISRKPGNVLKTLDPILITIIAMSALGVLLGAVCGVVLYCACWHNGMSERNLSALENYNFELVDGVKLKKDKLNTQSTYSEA
KLK7 zymogen act: proKLK7 zymogen activators, primary screen, biochemical, fluorescence intensity; purified proKLK7, EDANS-DABCYL substrate fluorescence; 100% is mature enzyme control, 0% vehicle; activation, % at 7 µM; Kallikrein-7 (Homo sapiens), P49862; 370,000 compounds, 0.9% hits;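 active = activation above the mean of all tested compounds plus 3 SD, computed per campaign excluding outliers beyond control limits, cut at about 13% in these data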
DDE Tn7 confirm: inhibitors of Tn7 peptide binding to fibrin DD(E), confirmation, biochemical, fluorescence polarization, human fibrin, Tn7 probe | FP displacement of TRITC-Tn7 peptide from DD(E); 0% set at plate's compound-well median | inhibition, % at 8.3 µM | 460 compounds, 5% hits | shares compounds with Tn7 DDE FP;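 active = inhibition above the campaign cutoff, the mean of compounds within control limits plus 3 SD, cut at about 14% in these data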;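 note: 100% = median FP of high control wells holding Aha-Tn7 inhibitor peptide; displacers lower polarization since freed probe rises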
DDE Tn7 FP ctr: counter-screen for inhibitors of Tn7 peptide binding to fibrin DD(E). shares compounds with Tn7 DDE FP. TRITC-Tn7 probe displacement, fluorescence polarization. inhibition, % at 8.3 µM. 460 compounds, 3% hits;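 active = inhibition above the cutoff, the mean of compounds lying between the control bounds plus 3 SD of those compounds, cut at about 17% in these data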;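 note: 0% = median of compound sample wells and 100% = excess unlabeled Aha-Tn7 peptide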
DDE Tn6 FP ctr: DD(E)-Tn6 binding inhibition, counter-screen | shares compounds with DDE Tn6 FP inh | Fibrin DD(E), TRITC-Tn6 fluorescence polarization displacement; 0% = median of compound wells, not DMSO | inhibition, % at 8.3 µM | 680 compounds, 2% hits;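 active = inhibition above the mean of test compounds lying between the control limits plus 3 SD of those, cut at about 14% in these data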;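 note: 0% = median of compound wells and 100% = wells with Aha-Tn7 blocking peptide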
Tn6 DDE conf: inhibitors of Tn6 peptide binding to fibrin DD(E), confirmation, biochemical, fluorescence polarization, human fibrin, Tn6 probe; shares compounds with DDE Tn6 FP inh; FP displacement of TRITC-Tn6 peptide from DD(E); 0% = per-plate median of test wells; inhibition, % at 8.3 µM; 680 compounds, 10% hits; AID 720631, 2013;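 active = inhibition above the mean of compounds lying within the control limits plus 3 SD, cut at about 16% in these data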;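 note: 100% = high control wells holding a competing inhibitor peptide at 10 µM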
An asterisk follows results filed as active; . = no result given; + = active, no number.

SMILES	CRFBP-R2 block	DDE Tn6 FP inh	Tn7 DDE FP	CRFR2-BP ag	NRP1-CendR mod	KLK7 zymogen act	DDE Tn6 FP ctr	Tn6 DDE conf	others
COc1ccc(N)c2c1C(=O)c1ccccc1C2=O	4	72*	3	0	2	0	4	58*
CCNC(=O)C1CCCN(C(=O)Cc2cccs2)CC1 (stereo not drawn)	.	18*	15*	.	-15	0	2	-3	DDE Tn7 confirm=2;DDE Tn7 FP ctr=-3
COC(=O)[C@@]1(C(C)C)N=C(c2cc(OC)c(OC)c(OC)c2)[C@]2(O1)C(=O)N(Cc1cn(Cc3ccccc3)nn1)c1ccc(F)cc12	.	5	-9	.	.	0	.	.
COc1cccc2c1C(=O)c1c(O)c3c(c(O)c1C2=O)CC(O)(C(=O)CO)CC3OC1CC(N(C)C)C(O)C(C)O1 (stereo not drawn)	-102	+	16*	91*	145	2	-7	93*	DDE Tn7 confirm=-7;DDE Tn7 FP ctr=93*
COC(=O)[C@]12C[C@H](CC(=O)NCCC(C)C)C(=O)N(Cc3cccc4ccccc34)C1=C[C@H](C(C)C)O[C@@H]2C1CC1	.	2	-1	.	.	1	.	.
CCC(C)(C(=O)NC1CCCCC1)N(C(=O)Cc1cccs1)c1ccccc1 (stereo not drawn)	-34	15*	0	-3	2	0	1	2
CCN1CCN(c2ccc(S(=O)(=O)N3CCCCC3)cc2NC(=O)/C=C/c2cccc(OC)c2OC)CC1	106*	16*	10	-1	-1	-1	-5	-8
COc1cccc2c1C(=O)c1c(O)c3c(c(O)c1C2=O)C[C@@](O)(C(C)=O)C[C@@H]3O[C@H]1C[C@H](N)[C@H](O)[C@H](C)O1	-92	+	18*	83*	142	2	-9	93*	DDE Tn7 confirm=-9;DDE Tn7 FP ctr=93*
CCOC(=O)CSc1nc2cc(C(=O)NCC3CCCO3)ccc2c(=O)n1Cc1ccco1 (stereo not drawn)	-35	4	-4	-1	-2	0	.	.
CCCCn1c(O)c(C(CC)=Nc2ccc3c(c2)CCC3)c(=O)[nH]c1=O	-11	17*	1	4	-14	0	2	-2
O=C(COC(=O)CC1CC2CCC1C2)NC(=O)NCc1ccco1 (stereo not drawn)	7	20*	1	0	-5	0	1	-5
COC(=O)c1cccc(NC(=S)N2CCN(c3ccccc3F)CC2)c1	-11	18*	4	0	9	0	2	-8
O=C(NCCC1=CCCCC1)c1ccc(-n2cncn2)c([N+](=O)[O-])c1	-2	162*	24*	0	-2	1	2	5	DDE Tn7 confirm=2;DDE Tn7 FP ctr=5
COC(CNC(=O)[C@H](Cc1c[nH]c2ccccc12)NC1(C(=O)NC(c2ccccc2)c2ccccc2)CCCCC1)OC	.	1	-3	.	.	.	.	.
Cc1cc2cc(CNC(=O)c3ccco3)ccc2n1C	-3	27*	-5	12	31*	0	6	0
COc1ccc(N(Cc2cc3cc(OC)ccc3[nH]c2=O)C(=O)c2cccnc2)cc1	-1	21*	23*	0	-3	-1	-6	-11	DDE Tn7 confirm=-6;DDE Tn7 FP ctr=-11
COc1cc(/C=C/C(=O)OC(C)C(=O)Nc2c(C)n(C)n(-c3ccccc3)c2=O)ccc1O (stereo not drawn)	9	0	6	-2	7	0	.	.
COc1ccc(NC(=O)C(=O)N/N=C/c2cccnc2)c(OC)c1	0	16*	8	0	3	0	2	-3
CCOC(=O)N1CC=C2C(C#N)=C(N)C(C#N)(C#N)[C@H](c3ccsc3)[C@H]2C1	-11	2	4	9	-37	8	.	.
Cc1cc(C(=O)NC(C)C)on1	-10	0	9	0	-1	0	.	.
NC(=O)c1ccccc1N=Cc1ccccn1	-10	1	2	1	-1	3	.	.
COc1cc(NS(=O)(=O)c2ccc(NC(=S)NC(=O)/C=C/c3ccc(F)cc3)cc2)ncn1	36	19*	2	-4	-4	0	-6	-10
COC(=O)[C@]12C[C@H](CC(=O)NCC34CC5CC(CC(C5)C3)C4)C(=O)N(Cc3cccc4ccccc34)C1=C[C@H](C(C)C)O[C@@H]2C1CC1	.	-5	7	.	.	0	.	.
CCN1CC2=C(OC(N)=C(C#N)C2c2ccccc2)/C(=C\c2ccccc2)C1 (stereo not drawn)	-32	25*	-1	1	-3	1	12	7
O=C(N[C@@H](Cc1ccccc1)C(=O)OCC(=O)N1CCOCC1)c1cccs1	7	18*	-1	0	7	1	3	-5
SMILES	CRFBP-R2 block	DDE Tn6 FP inh	Tn7 DDE FP	CRFR2-BP ag	NRP1-CendR mod	KLK7 zymogen act	DDE Tn6 FP ctr	Tn6 DDE conf	others
CCOC(=O)c1ccc(OC)c(OC)c1Cl	1	4	-7	-1	13	0	.	.
O=C(Nc1ccccn1)c1ccc([N+](=O)[O-])o1	31	.	.	12	7	.	.	.
CN(CC(=O)Nc1ccccc1C(=O)NC1CC1)Cc1ccc(N(C)C)cc1	5	40*	18*	1	11	0	-6	-10	DDE Tn7 confirm=-6;DDE Tn7 FP ctr=-10
COC(=O)[C@]12C[C@H](CC(=O)N3CCCC3)C(=O)N(Cc3ccco3)C1=C[C@H](C1CCCC1)O[C@@H]2C	.	-1	-5	.	.	0	.	.
O=C(Cn1[nH]c(=O)c2ccccc2c1=O)OCC(=O)c1ccccc1Cl	1	16*	6	-1	-11	0	0	0
COc1cccc(C2C(C(=O)c3sc(C)nc3C)=C(O)C(=O)N2CCN2CCOCC2)c1OC (stereo not drawn)	10	-5	1	0	1	1	.	.

Screening results (PubChem)
